≈ marks a conversion by molar mass, not a printed value.
What was measured:
Format in all cases: functional, cell-based
LoVo [1] = assay: Cytotoxicity against human doxorubicin-resistant LoVo cells by SRB assay
Summary of the method: (§1)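 Compounds were run across a panel of 13 human tumor cell lines. Potency is expressed as IC50 in μg/mL.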

DU-145 = assay: Cytotoxicity against human DU145 cells by SRB assay; summary of the method: as §1
LoVo [2] = assay: Cytotoxicity against human LoVo cells by SRB assay; summary of the method: as §1
SK-MEL-28 = assay: Cytotoxicity against human SK-MEL-28 cells by SRB assay; summary of the method: as §1
[3] = Cytotoxicity against human IGROV cells by SRB assay; summary of the method: as §1
HT-29 = assay: Cytotoxicity against human HT-29 cells by SRB assay; summary of the method: as §1
LNCaP = assay: Cytotoxicity against human LNCAP cells by SRB assay; summary of the method: as §1
[4] = Cytotoxicity against human ecteinascidin-743-resistant IGROV cells by SRB assay; summary of the method: as §1
SK-BR-3 = assay: Cytotoxicity against human SKBR3 cells by SRB assay; summary of the method: as §1
HeLa [5] = assay: Cytotoxicity against human aplidine-resistant HeLa cells by SRB assay; summary of the method: as §1
A549 = assay: Cytotoxicity against human A549 cells by SRB assay; summary of the method: as §1
HeLa [6] = assay: Cytotoxicity against human HeLa cells by SRB assay; summary of the method: as §1
PANC-1 = assay: Cytotoxicity against human PANC1 cells by SRB assay; summary of the method: as §1

Structure (SMILES)	IC50 (LoVo [1]) [µg/mL]	IC50 (DU-145) [µg/mL]	IC50 (LoVo [2]) [µg/mL]	IC50 (SK-MEL-28) [µg/mL]	IC50 [3] [µg/mL]	IC50 (HT-29) [µg/mL]	IC50 (LNCaP) [µg/mL]	IC50 [4] [µg/mL]	IC50 (SK-BR-3) [µg/mL]	IC50 (HeLa [5]) [µg/mL]	IC50 (A549) [µg/mL]	IC50 (HeLa [6]) [µg/mL]	IC50 (PANC-1) [µg/mL]
CC1=C(CC[C@H]2[C@]3(C)CCC(=O)C(C)(C)O[C@H]3CC[C@]2(C)O)[C@@]2(C)CCC(=O)C(C)(C)C2=C(O)C1=O [SODWANONE A]	0.3 (≈ 0.599 µM)	1.8 (≈ 3.6 µM)	8.5 (≈ 17 µM)	7.5 (≈ 15 µM)	1.7 (≈ 3.4 µM)	> 10	3.8 (≈ 7.59 µM)	0.068 (≈ 0.136 µM)	> 10	2.9 (≈ 5.79 µM)	3.5 (≈ 6.99 µM)	2.1 (≈ 4.19 µM)	0.7 (≈ 1.4 µM)
CC1=C(CC[C@@H]2[C@@]3(CC[C@@H]4OC(C)(C)C(=O)CC[C@]42C)CO3)[C@@]2(C)CCC(=O)C(C)(C)C2=C(O)C1=O [SODWANONE G]	2.7 (≈ 5.41 µM)	> 10	> 10	> 10	5 (≈ 10 µM)	> 10	4.3 (≈ 8.62 µM)	2.7 (≈ 5.41 µM)	> 10	4.2 (≈ 8.42 µM)	> 10	5.4 (≈ 10.8 µM)	3.1 (≈ 6.22 µM)
C[C@H]1CC[C@@H]2OC(C)(C)[C@@H](O)CC=C2[C@@]1(C)CC[C@H]1[C@]2(C)CCC(=O)C(C)(C)O[C@H]2CC[C@]1(C)O [SODWANONE S]	3.3 (≈ 6.72 µM)	> 10	6.9 (≈ 14.1 µM)	6.5 (≈ 13.2 µM)	> 10	> 10	5 (≈ 10.2 µM)	4.7 (≈ 9.58 µM)	3.8 (≈ 7.74 µM)	> 10	> 10	> 10	4.1 (≈ 8.35 µM)
